Bioassay records as filed in PubChem.
FLuc stim CS: firefly luciferase counter-screen for stimulation assays; activation factor at 10 µM; 200,000 tested, under 10 active; ATPlite luciferase biochemical, luminescence, 10 min; 0 = ATP-free wells, 1 = DMSO control;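 active = luciferase activation factor, scaled between plate controls, of at least 2 with compound at 10 µM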
Target sequence (P08659 whole entry, looked up): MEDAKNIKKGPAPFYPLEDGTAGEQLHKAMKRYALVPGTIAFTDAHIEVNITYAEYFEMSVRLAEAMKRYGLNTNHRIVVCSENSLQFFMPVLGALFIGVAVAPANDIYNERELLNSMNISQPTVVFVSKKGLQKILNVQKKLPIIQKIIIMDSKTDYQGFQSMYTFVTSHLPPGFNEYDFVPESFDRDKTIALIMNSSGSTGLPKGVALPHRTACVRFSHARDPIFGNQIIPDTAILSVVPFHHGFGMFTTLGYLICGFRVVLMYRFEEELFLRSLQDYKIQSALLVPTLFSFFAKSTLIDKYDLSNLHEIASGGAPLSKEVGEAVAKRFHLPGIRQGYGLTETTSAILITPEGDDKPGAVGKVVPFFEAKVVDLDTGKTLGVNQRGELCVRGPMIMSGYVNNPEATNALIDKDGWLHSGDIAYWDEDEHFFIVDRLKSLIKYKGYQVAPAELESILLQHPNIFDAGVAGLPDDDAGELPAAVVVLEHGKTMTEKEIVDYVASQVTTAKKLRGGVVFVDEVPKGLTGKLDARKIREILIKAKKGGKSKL
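Material: Luciferase/luciferin reagent mix | Doses: Test compounds dosed from 2 mM stocks in 100% DMSO | Timing: 10 min incubation after luciferase reagent addition, room temperature | Measured by: Luminescence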
STAT1 inh: STAT1 signaling inhibition. NIH 3T3 STAT1-luciferase reporter, IFN-gamma, luminescence. inhibition, % at 5.5 µM. 200,000 tested, 0.35% active;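 active = inhibition above a set limit, the mean inhibition across all tested compounds plus 3 SD, cut at about 34% in these data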;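 note: 0% = IFN-gamma with DMSO and 100% = IFN-gamma with 300 µM nifuroxazide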
STAT1 act: STAT1 signaling activation | NIH 3T3 STAT1-luciferase reporter, IFN-gamma, luminescence; 100% = IFN-gamma alone, no compound | activation (% of control), % at 5.5 µM | 200,000 tested, 2.6% active | AID 932;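 active = activation above the screen-wide mean activation plus 3 SD, cut at about 130% in these data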;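 note: raw ratio to IFN-gamma control signal so 100% means no change and 0% no light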
FLuc inhib CS: counter-screen for luciferase assay inhibitors: firefly luciferase inhibition | ATPLite firefly luciferase biochemical luminescence, 10 min | 200,000 tested, 1.5% active | P08659 | inhibition, % at 10 µM;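 active = inhibition above about 50% when tested at 10 µM, limit read from the data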
STAT3 blocker: reduces IL-6 driven STAT3 reporter signal. 190,000 tested, 0.89% active. U3A cells, IL-6 STAT3-luciferase reporter, luminescence; host cell line lacks STAT1. inhibition, % at 5.5 µM;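 active = inhibition above the mean inhibition across all screened compounds plus 3 SD, cut at about 44% in these data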;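 note: 0% = DMSO only wells and 100% = 100 µM nifuroxazide control wells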
STAT3 activator: increases IL-6 driven STAT3 reporter signal | activation (% of control), % at 5.6 µM | 190,000 tested, 0.91% active | U3A cells, IL-6 STAT3-luciferase reporter, luminescence; 100% = signal with IL-6 EC80 alone;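 active = activation above the screen-wide mean of compound activation plus 3 SD, cut at about 130% in these data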;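 note: 0% = background luminescence of wells with medium and substrate only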
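Test system: Human STAT1-deficient U3A cells with stable STAT3-luciferase reporter | Also added: Interleukin-6, 33 ng/mL | Timing: Compound pre-incubation 1 h before IL-6, then 6 h stimulation at 37 °C | Technique: Luciferase reporter luminescence | Read-out: Percent of IL-6-only median luminescence | Benchmarks: IL-6-only wells as 100% reference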
The depositor's hits bear a star; . = no result given. Rows were chosen to be rich in hits. Some 4.9% of all compounds tested hit in one or more screens of this group.

SMILES | FLuc stim CS | STAT1 inh | STAT1 act | FLuc inhib CS | STAT3 blocker | STAT3 activator
CCOc1ccc(NC(=O)CN2C(=O)CSC(C)C2=O)cc1 (stereo not drawn) | 0.6 | -31 | 131* | 39 | -4 | 108
CN=c1scc(-c2cccs2)n1/N=C/c1ccc(O)c(O)c1O | 0 | 47* | 58 | 98* | 45* | 64
CCCCOc1ccc(C(=O)NCC2(c3ccc(OC)cc3)CCOCC2)cc1 | 1 | -3 | 102 | -4 | -6 | 105
CN(Cc1cccs1)C(=O)CCCc1c[nH]c2ccccc12 | 0.9 | -34 | 130* | 5 | 18 | 90
O=C(Cc1ccccc1)Nc1ccc(-c2nnc(-c3ccco3)o2)cc1 | 1.1 | -9 | 108 | -6 | 17 | 85
O=C(Nc1nc2cc3c(cc2s1)OCCO3)c1cccc(N2C(=O)CCC2=O)c1 | 0.2 | -13 | 110 | 81* | . | .
Cc1cc(C=C2C(=O)CCCC2=O)c(C)n1-c1ccccc1 | 0.8 | 3 | 97 | 15 | -1 | 104
O=C1CCCN1CCC1CCCCN1Cc1nc(-c2cnccn2)no1 (stereo not drawn) | 1.1 | 1 | 98 | -8 | 13 | 99
Fc1ccc(N/N=C/c2ccc(N3CCOCC3)cc2)c(F)c1 | 0.9 | -34 | 131* | 15 | 12 | 93
Nc1nc2ccccc2n1C(=O)c1cccs1 | 0.3 | -12 | 113 | 69* | 38 | 71
CN(C)CCN1C(=O)NC(C)(c2ccc([N+](=O)[O-])cc2)C1=O (stereo not drawn) | 1 | -4 | 102 | -2 | 1 | 102
CCCCCCOC1(c2ccccc2)OC(=O)c2ccccc21 (stereo not drawn) | 1.1 | 2 | 98 | -7 | 2 | 105
O=C1CC(C(F)(F)C(F)(F)C(F)(F)F)=Nc2ccccc2N1 | 1.1 | -3 | 103 | -6 | 1 | 101
O=C(Nc1ccc2sccc2c1)c1cccc(N2C(=O)CCC2=O)c1 | 0.8 | -42 | 140* | 20 | -12 | 109
Cn1/c(=N/N=C/c2ccc([N+](=O)[O-])cc2)sc2ccccc21 | 0.9 | -35 | 132* | 11 | -54 | 144*
Cc1c(NC(=O)CCCCCN2C(=O)c3ccccc3C2=O)c(=O)n(-c2ccccc2)n1C | 1 | 8 | 92 | -4 | 13 | 90
C=CCCCCCCCC(=O)OC | 1 | -1 | 100 | -3 | . | .
O=C(O)c1ccc(NC(=S)NC(=O)c2cccc(COc3ccccc3)c2)cc1 | 1 | 0 | 98 | -4 | 7 | 98
CCCC(=O)Nc1cc(C(=O)O)ccc1Sc1ccccc1 | 1.1 | 9 | 92 | -7 | 5 | 96
CS(=O)(=O)N1N=C(c2ccccc2)CC1c1ccc2c(c1)OCO2 (stereo not drawn) | 1 | -41 | 137* | 3 | -14 | 122
Cc1ccc(C)c(NC(=O)c2ccccn2)c1 | 0.9 | -13 | 112 | 8 | 16 | 91
COc1ccc(C(=O)/C(C#N)=N/Nc2ccc([N+](=O)[O-])cc2)cc1 | 1 | 37* | 64 | 0 | 59* | 54
CC1(C)O[C@@H]2C[C@H]3[C@@H]4C[C@H](F)C5=CC(=O)CC[C@]5(C)[C@H]4[C@@H](O)C[C@]3(C)[C@]2(C(=O)CO)O1 | 1 | -39 | 135* | 0 | 16 | 88
O=C(N/N=C\c1ccc2c(c1)OCO2)c1ccco1 | 0.2 | -51 | 147* | 75* | -7 | 102
O=C(Nc1nc(-c2cccnc2)cs1)c1ccccc1Cl | 1.1 | -18 | 114 | -6 | 7 | 96
SMILES | FLuc stim CS | STAT1 inh | STAT1 act | FLuc inhib CS | STAT3 blocker | STAT3 activator
O=C(NNC1=NCCCCC1)Nc1cccc(Cl)c1 | 1 | -40 | 136* | 3 | 2 | 104
CCS(=O)(=O)N1CCN(c2cnn(-c3ccccc3)c(=O)c2Cl)CC1 | 1 | 1 | 98 | 3 | 10 | 98
Cc1ccc2c(N)c(C#N)sc2n1 | 0.9 | -4 | 103 | 7 | 6 | 95
Fc1ccc(-c2cc(C(F)(F)F)nc(-n3cc(Cl)cn3)n2)cc1 | 1.1 | 1 | 98 | -7 | 27 | 80
Cc1nc2ccc(N=NC3=C(O)CC(C)(C)CC3=O)cc2s1 | 0.8 | -4 | 104 | 22 | -20 | 117
CC(C)CCNC(=O)COC(=O)c1cc(Br)c(Br)s1 | 1 | -3 | 102 | -1 | 7 | 101
O[C@H]1COC2C1OC[C@@H]2O (stereo partly drawn) | 1 | 10 | 91 | 0 | 10 | 93
CC(C)OC(=O)CSc1nnnn1-c1ccc2c(c1)OCCO2 | 1 | -31 | 129* | 0 | 0 | 100
C=CCn1c(COc2cccc(C)c2)nnc1SCC(=O)c1c[nH]c2c(CC)cccc12 | 1 | -6 | 105 | -4 | 7 | 96
O=c1[nH]c(Cc2ccccc2)nc2c1oc1ccccc12 | 1 | 2 | 98 | -3 | -1 | 104
Nc1[nH]nc2ncc3cc4ccccc4nc3c12 | 1 | -43 | 139* | 2 | 38 | 72
O=C(NO)c1ccccc1O | 1.1 | 2 | 98 | -6 | 14 | 90
O=[N+]([O-])c1nn(-c2ccc3c(c2)OCCO3)n(O)c1=NCc1ccc(F)cc1 | 0.9 | -49 | 143* | 6 | -3 | 101
O=C(c1ccccc1)N1CCN(S(=O)(=O)c2cccc(NS(=O)(=O)c3ccccc3)c2)CC1 | 1 | 4 | 95 | -2 | 14 | 98
CCOC(=O)C1(Cc2cccc(OC)c2)CCCN(C(=O)c2cc(C)[nH]n2)C1 (stereo not drawn) | 1 | -45 | 140* | -2 | -11 | 112
CC(=O)c1ccc(N2CCN(Cc3nc(Cc4ccccc4)no3)CC2)cc1 | 1 | 13 | 87 | 0 | 6 | 99
Cc1cc2ncc(-c3ccc(Cl)cc3)cn2n1 | 0.4 | -37 | 136* | 56* | 21 | 83
O=C(Oc1ccc2c(c1)OCC2=O)c1ccccc1 | 0.8 | -8 | 101 | 21 | 0 | 103
CCc1ccc(NC2=NCC(c3ccccc3)S2)cc1 (stereo not drawn) | 1 | -32 | 130* | 3 | -6 | 112
COc1ccc2c(c1)CC/C(=C/c1ccco1)C2=O | 0.2 | -37 | 133* | 81* | 38 | 70
Cc1cc(/C=C2/C(=N)N3C(=NC2=O)SN=C3S(C)(=O)=O)c(C)n1-c1ccccc1F | 0.1 | -15 | 112 | 93* | 9 | 94
Cc1ccc2nc(-c3ccccc3)c(-c3ccccc3)nc2c1 | 1 | -8 | 105 | -4 | 9 | 96
CS(=O)(=O)N1CCN(C(=O)c2cc(-c3ccccc3)nc3ccccc23)CC1 | 0.9 | -3 | 103 | 11 | 13 | 95
CCN(CC)c1ccc(/C=N/N2CCOCC2)cc1 | 0.5 | -44 | 139* | 52* | -18 | 124
